For two substances, Activity and Drug uptake results are on record in ChEMBL document CHEMBL4765236, “Insights into the Antimicrobial Activity and Cytotoxicity of Engineered α-Helical Peptide Amphiphiles” (J Med Chem, 2016).

For series [1], the system named is Staphylococcus aureus. Put plainly: Induction of morphological changes in Staphylococcus aureus ATCC 29213 assessed as intracellular changes at 1 times MIC after 60 mins by TEM analysis. The series is classed as functional, organism-based.
For series [2], the system named is Staphylococcus aureus. The series can be described thus: Induction of morphological changes in Staphylococcus aureus ATCC 29213 assessed as membrane alteration at 1 times MIC after 60 mins by TEM analysis. In kind it is functional, organism-based.
The test system of series [3] is Escherichia coli. Put plainly: Induction of morphological changes in Escherichia coli O157:H7 CICC 21530 assessed as membrane alteration at 1 times MIC after 60 mins by TEM analysis. The series is classed as functional, organism-based.
The test system of series [4] is Escherichia coli. The series can be described thus: Induction of morphological changes in Escherichia coli O157:H7 CICC 21530 assessed as intracellular changes at 1 times MIC after 60 mins by TEM analysis. In kind it is functional, organism-based.
The subject of series [5] is HepG2. The series can be described thus: Induction of ROS generation in human HepG2 cells assessed as increase in fluorescence intensity up to 32 uM incubated for 8 hrs by DCFH-DA staining-based fluorescence analysis. As to conditions: dose microM <=32, time 8.0 hrs. In kind it is functional, cell-based.
Series [6] concerns HepG2. The series can be described thus: Induction of apoptosis in human HepG2 cells assessed as nuclear fragmentation at 32 uM measured after 8 hrs by DAPI staining based confocal microscopy. In kind it is functional, cell-based. The gist of the method:
(§1)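 HepG2 cells treated with 32 µM peptide for 2, 4 or 8 h and stained with DAPI. Nuclear morphology imaged by confocal microscopy, with untreated cells as control.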

The subject of a further series is Cell membrane. The series can be described thus: Induction of cell membrane disruption in Staphylococcus aureus ATCC 29213 assessed as spread of fluorescent signal across membrane surface at 1 times MIC in presence of FITC-labelled compound after 30 mins by confocal laser-scanning microscope analysis. The series is classed as subcellular.
Series [7] deals with HepG2. The series can be described thus: Induction of ROS generation in human HepG2 cells assessed as increase in visual fluorescence intensity up to 32 uM measured at 2 hr by DCFH-DA staining-based fluorescence analysis. The series is classed as functional, cell-based. The following applies: dose microM <=32, time 2.0 hrs.
Series [8] deals with HepG2. Put plainly: Induction of morphological changes in human HepG2 cells assessed as appearance of rounded cells at 32 uM after 24 hrs by SEM analysis. The series is classed as functional, cell-based.
The test system of series [9] is HepG2. Put plainly: Induction of morphological changes in human HepG2 cells assessed as decrease in adhesive monolayer at 32 uM after 24 hrs by inverted microscope analysis. The series is classed as functional, cell-based.
Series [10] has as its system Staphylococcus aureus. The series can be described thus: Bactericidal activity against Staphylococcus aureus ATCC 29213 assessed as bacterial killing at 1 times MIC measured within 5 mins by time kill assay. The following applies: time min <5. In kind it is functional, organism-based. Put shortly:
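Log-phase S. aureus 29213 exposed to peptide at 1 × MIC in 10 mM PBS pH 7.4 at 37 °C for 0-90 min. Aliquots taken at fixed intervals, diluted and plated on nutrient agar, and colonies counted after 18 h at 37 °C. Average of three independent assays.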

A further series relates to RAW264.7. Put plainly: Antiinflammatory activity against mouse RAW264.7 cells assessed as inhibition of LPS-induced nitric oxide production at 32 uM measured after 24 hrs by Griess reagent based ELISA. In kind it is functional, cell-based. The gist of the method:
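RAW264.7 cells plated at 1-2 × 10^5 cells/mL and stimulated with 500 ng/mL LPS with or without peptide (0.5-64 µM) for 24 h at 37 °C. Controls were untreated cells and LPS alone. TNF-α in the supernatant measured by ELISA. NO measured by Griess reagent (1% sulfanilamide, 0.1% naphthylethylenediamine, 5% phosphoric acid).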
(In general: Griess reagent forms a coloured azo dye with nitrite.)

Series [11] can be described thus: Drug localization in nucleus of human HepG2 cells assessed as fluorescent signal in presence of FITC-labelled peptide at 32 uM incubated for 4 hrs by DAPI staining based confocal microscopy. The series is classed as ADME, subcellular. As to conditions: hepg2, 4 h. The gist of the method:
(§2)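 HepG2 cells incubated with FITC-labelled peptide at 32 µM. Fluorescence distribution imaged by confocal laser-scanning microscopy at intervals (1, 4 and 8 h).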

The nature of series [12]: Drug localization in cell membrane of human HepG2 cells assessed as green fluorescent signal in presence of FITC-labelled peptide at 32 uM measured up to 8 hrs by DAPI staining based confocal microscopy. The series is classed as ADME, cell membranes. The following applies: hepg2, 8 h. Put shortly:
as §2

Series [13] has as its system Staphylococcus aureus. The series can be described thus: Induction of morphological changes in Staphylococcus aureus ATCC 29213 assessed as outflow of cytoplasm at 1 times MIC after 60 mins by TEM analysis. The series is classed as functional, organism-based.
Series [14] concerns HepG2. Put plainly: Induction of morphological changes in human HepG2 cells assessed as appearance of crimped boundaries at 32 uM after 24 hrs by SEM analysis. The series is classed as functional, cell-based.
Another series concerns Lipopolysaccharide (LPS). The series can be described thus: Displacement of BODIPYTM-TR-cadaverine from Escherichia coli O111:B4 LPS by fluorescence spectroscopic analysis. As to conditions: dose 0.25-4 µM. The gist of the method: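 LPS-binding dye displacement: LPS (25 µg/mL) and BODIPY-TR-cadaverine (2.5 µg/mL) in tris buffer pH 7.4. An equal volume of peptide solution was added and the rise in fluorescence was recorded at excitation 580 nm and emission 620 nm. Melittin served as positive control. Each test was run independently in triplicate.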

Series [15] deals with HepG2. The series can be described thus: Induction of apoptosis in human HepG2 cells assessed as nuclei condensation at 32 uM incubated for 2 to 4 hrs by DAPI-staining based confocal microscopy analysis. The series is classed as functional, cell-based. As to conditions: time 2-4 hrs. Put shortly: as §1

The source made the active and inactive calls. The calls are words filed in the database; no cut-off is given here.

Regarding H-WGEAFSAGVHRLANGGNG-NH2, the outcome in the series on Staphylococcus aureus [1], in the series with Staphylococcus aureus [2], with Escherichia coli [3] and in the series on Escherichia coli [4] was Active. Also, the result in the series on HepG2 [5] was inactive.
Turning to H-WLRAFRRLVRRLARGLRR-NH2, the outcome in the series on HepG2 [6], in the series with Cell membrane, in the series on HepG2 [7], in the series with HepG2 [8], in the series on HepG2 [9] and in the series on Staphylococcus aureus [10] was Active. Further, the outcome in the series with RAW264.7, with Staphylococcus aureus [13], with HepG2 [14], in the series with Lipopolysaccharide (LPS) and in the series on HepG2 [15] was Active. Further, the Drug uptake result in series [11] and in series [12] was “Active” throughout.
